Test results: ChEMBL document CHEMBL3992547, “Antimicrobial activity of rhodanine-3-acetic acid derivatives” (Bioorg Med Chem, 2017)
Values after ≈ are worked out from the molar mass of the structure shown. Active and inactive are the calls of the source. The rule behind the calls is not given here.

Columns and labels:
[1] = tested on: Mycobacterium tuberculosis; experiment: Antimycobacterial activity against Mycobacterium tuberculosis H37Rv 331/88 measured after 14 days by micromethod; type: functional; details: H37Rv 331/88, 336 h
[2] = tested on: Mycobacterium tuberculosis; experiment: Antimycobacterial activity against Mycobacterium tuberculosis H37Rv 331/88 measured after 21 days by micromethod; type: functional; details: H37Rv 331/88, 504 h
Mycobacterium avium [3] = experiment: Antimycobacterial activity against Mycobacterium avium 330/88 measured after 14 days by micromethod; type: functional; details: 330/88, 336 h
Mycobacterium avium [4] = experiment: Antimycobacterial activity against Mycobacterium avium 330/88 measured after 21 days by micromethod; type: functional; details: 330/88, 504 h
Mycobacterium kansasii [5] = experiment: Antimycobacterial activity against Mycobacterium kansasii isolate 235/80 after 7 days by micromethod; type: functional; details: isolate 235/80, 168 h
Mycobacterium kansasii [6] = experiment: Antimycobacterial activity against Mycobacterium kansasii isolate 235/80 after 14 days by micromethod; type: functional; details: isolate 235/80, 336 h
Mycobacterium kansasii [7] = experiment: Antimycobacterial activity against Mycobacterium kansasii isolate 235/80 after 21 days by micromethod; type: functional; details: isolate 235/80, 504 h
Mycobacterium kansasii [8] = experiment: Antimycobacterial activity against Mycobacterium kansasii isolate 6509/96 after 7 days by micromethod; type: functional; details: isolate 6509/96, 168 h
Mycobacterium kansasii [9] = experiment: Antimycobacterial activity against Mycobacterium kansasii isolate 6509/96 after 14 days by micromethod; type: functional; details: isolate 6509/96, 336 h
Mycobacterium kansasii [10] = experiment: Antimycobacterial activity against Mycobacterium kansasii isolate 6509/96 after 21 days by micromethod; type: functional; details: isolate 6509/96, 504 h
[11] = Solubility of the compound in Sula's semisynthetic medium up to 1 mM; type: physicochemical
Staphylococcus aureus [12] = experiment: Antibacterial activity against Staphylococcus aureus CCM 4516/08 incubated for 24 hrs under dark condition by microdilution broth assay; type: functional; details: CCM 4516/08, 24 h
Method in brief: (§1)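 Broth microdilution per M07-A07, modified, in Mueller-Hinton broth adjusted to pH 7.4 (±0.2). Inoculum is prepared in sterile water to McFarland 0.5 (1.5 × 10⁸ CFU/mL). Plates are incubated in the dark at 35 °C in humid air. MIC is read after 24 and 48 h as at least 95% growth reduction versus control (IC₉₅).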

Staphylococcus aureus [13] = experiment: Antibacterial activity against Staphylococcus aureus CCM 4516/08 incubated for 48 hrs under dark condition by microdilution broth assay; type: functional; details: CCM 4516/08, 48 h; method in brief: as §1
Staphylococcus aureus [14] = experiment: Antibacterial activity against methicillin-resistant Staphylococcus aureus H 5996/08 incubated for 24 hrs under dark condition by microdilution broth assay; type: functional; details: H 5996/08, 24 h
Method in brief: (§2)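 Microdilution broth method modified per M07-A07, in Mueller-Hinton broth adjusted to pH 7.4 (±0.2). Inoculum made in sterile water to 0.5 McFarland (1.5 × 10⁸ CFU/mL). Plates incubated in the dark at 35 °C in a humid atmosphere, with reads at 24 and 48 h. MIC taken as at least 95% growth reduction (IC₉₅) versus control.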

Staphylococcus aureus [15] = experiment: Antibacterial activity against methicillin-resistant Staphylococcus aureus H 5996/08 incubated for 48 hrs under dark condition by microdilution broth assay; type: functional; details: H 5996/08, 48 h; method in brief: as §2
[16] = tested on: Staphylococcus epidermidis; experiment: Antibacterial activity against Staphylococcus epidermidis H 6966/08 incubated for 24 hrs under dark condition by microdilution broth assay; type: functional; details: H 6966/08, 24 h; method in brief: as §1
[17] = tested on: Staphylococcus epidermidis; experiment: Antibacterial activity against Staphylococcus epidermidis H 6966/08 incubated for 48 hrs under dark condition by microdilution broth assay; type: functional; details: H 6966/08, 48 h; method in brief: as §1
Escherichia coli [18] = experiment: Antibacterial activity against Escherichia coli CCM 4517 incubated for 24 hrs under dark condition by microdilution broth assay; type: functional; details: CCM 4517, 24 h; method in brief: as §1
Escherichia coli [19] = experiment: Antibacterial activity against Escherichia coli CCM 4517 incubated for 48 hrs under dark condition by microdilution broth assay; type: functional; details: CCM 4517, 48 h; method in brief: as §1
Klebsiella pneumoniae [20] = experiment: Antibacterial activity against Klebsiella pneumoniae D 11750/08 up to 500 uM incubated for 24 to 48 hrs under dark condition by microdilution broth assay; type: functional; method in brief: as §1
Klebsiella pneumoniae [21] = experiment: Antibacterial activity against ESBL positive Klebsiella pneumoniae J 14368/08 up to 500 uM incubated for 24 to 48 hrs under dark condition by microdilution broth assay; type: functional; method in brief: as §1
Pseudomonas aeruginosa = experiment: Antibacterial activity against Pseudomonas aeruginosa CCM 1961 up to 500 uM incubated for 24 to 48 hrs under dark condition by microdilution broth assay; type: functional; method in brief: as §1
Candida albicans [22] = experiment: Antifungal activity against Candida albicans ATCC 44859 after 24 hrs by microdilution broth assay; type: functional; details: ATCC 44859, 24 h
Method in brief: (§3)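 Broth microdilution per CLSI M27-A3 and M38-A2 in RPMI 1640 with glutamine, buffered to pH 7.0 with MOPS. Compounds are diluted in DMSO. Final inoculum is 5 × 10³ CFU/mL for yeasts and 0.5–5 × 10⁴ CFU/mL for moulds. Plates are incubated in the dark at 35 °C in humid air and read visually and/or at 540 nm after 24 and 48 h. MIC is ≥80% growth reduction (IC₈₀) for yeasts and ≥50% (IC₅₀) for filamentous fungi.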

Candida albicans [23] = experiment: Antifungal activity against Candida albicans ATCC 44859 after 48 hrs by microdilution broth assay; type: functional; details: ATCC 44859, 48 h; method in brief: as §3
Candida tropicalis [24] = experiment: Antifungal activity against Candida tropicalis 156 after 24 hrs by microdilution broth assay; type: functional; details: Candida tropicalis, 156, 24 h; method in brief: as §3
Candida tropicalis [25] = experiment: Antifungal activity against Candida tropicalis 156 after 48 hrs by microdilution broth assay; type: functional; details: Candida tropicalis, 156, 48 h; method in brief: as §3
Nakaseomyces glabratus [26] = experiment: Antifungal activity against Candida glabrata 20/I after 24 hrs by microdilution broth assay; type: functional; method in brief: as §3
Nakaseomyces glabratus [27] = experiment: Antifungal activity against Candida glabrata 20/I after 48 hrs by microdilution broth assay; type: functional; method in brief: as §3
Trichosporon asahii [28] = experiment: Antifungal activity against Trichosporon asahii 1188 after 24 hrs by microdilution broth assay; type: functional; details: Trichosporon asahii, 1188, 24 h; method in brief: as §3
Trichosporon asahii [29] = experiment: Antifungal activity against Trichosporon asahii 1188 after 48 hrs by microdilution broth assay; type: functional; details: Trichosporon asahii, 1188, 48 h; method in brief: as §3
Aspergillus fumigatus [30] = experiment: Antifungal activity against Aspergillus fumigatus 231 after 24 hrs by microdilution broth assay; type: functional; details: Aspergillus fumigatus, 231, 24 h; method in brief: as §3
Aspergillus fumigatus [31] = experiment: Antifungal activity against Aspergillus fumigatus 231 after 48 hrs by microdilution broth assay; type: functional; details: Aspergillus fumigatus, 231, 48 h; method in brief: as §3
[32] = tested on: Trichophyton mentagrophytes; experiment: Antifungal activity against Trichophyton mentagrophytes 445 after 72 hrs by microdilution broth assay; type: functional; details: Trichophyton mentagrophytes, 445, 72 h
Method in brief: (§4)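 Broth microdilution per CLSI M38-A2 in RPMI 1640 with glutamine, buffered to pH 7.0 with MOPS, with DMSO as diluent. Final inoculum is 0.5–5 × 10⁴ CFU/mL. Plates are incubated in the dark at 35 °C in humid air and read visually and/or at 540 nm after 72 and 120 h. MIC is at least 50% growth reduction versus control.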

[33] = tested on: Trichophyton mentagrophytes; experiment: Antifungal activity against Trichophyton mentagrophytes 445 after 120 hrs by microdilution broth assay; type: functional; details: Trichophyton mentagrophytes, 445, 120 h; method in brief: as §4
Pichia kudriavzevii = experiment: Antifungal activity against Candida krusei E28 after 24 to 48 hrs hrs by microdilution broth assay; type: functional; method in brief: as §3
Lichtheimia corymbifera = experiment: Antifungal activity against Absidia corymbifera 272 after 24 to 48 hrs hrs by microdilution broth assay; type: functional; method in brief: as §3
Enterococcus [34] = experiment: Antibacterial activity against Enterococcus sp. J 14365/08 incubated for 24 hrs under dark condition by microdilution broth assay; details: J 14365/08, 24 h
Enterococcus [35] = experiment: Antibacterial activity against Enterococcus sp. J 14365/08 incubated for 48 hrs under dark condition by microdilution broth assay; details: J 14365/08, 48 h

Q: Which results are given for `O=C(CN1C(=O)CSC1=S)Nc1ccccc1`?
A: MIC [1]: 1000 µM (≈ 266 µg/mL); MIC [2]: 1000 µM (≈ 266 µg/mL); MIC (Mycobacterium avium [3]): 1000 µM (≈ 266 µg/mL); MIC (Mycobacterium avium [4]): > 1000 µM; MIC (Mycobacterium kansasii [5]): 1000 µM (≈ 266 µg/mL); MIC (Mycobacterium kansasii [6]): 1000 µM (≈ 266 µg/mL); MIC (Mycobacterium kansasii [7]): 1000 µM (≈ 266 µg/mL); MIC (Mycobacterium kansasii [8]): 1000 µM (≈ 266 µg/mL); MIC (Mycobacterium kansasii [9]): 1000 µM (≈ 266 µg/mL); MIC (Mycobacterium kansasii [10]): 1000 µM (≈ 266 µg/mL); solubility [11]: Soluble; MIC95 (Staphylococcus aureus [12]): 500 µM (≈ 133 µg/mL); MIC95 (Staphylococcus aureus [13]): 500 µM (≈ 133 µg/mL); MIC95 (Staphylococcus aureus [14]): > 500 µM; MIC95 (Staphylococcus aureus [15]): > 500 µM; MIC95 [16]: 500 µM (≈ 133 µg/mL); MIC95 [17]: 500 µM (≈ 133 µg/mL); MIC95 (Escherichia coli [18]): > 500 µM; MIC95 (Escherichia coli [19]): > 500 µM; Activity (Klebsiella pneumoniae [20]): inactive; Activity (Klebsiella pneumoniae [21]): inactive; Activity (Pseudomonas aeruginosa): inactive; MIC80 (Candida albicans [22]): > 500 µM; MIC80 (Candida albicans [23]): > 500 µM; MIC80 (Candida tropicalis [24]): 500 µM (≈ 133 µg/mL); MIC80 (Candida tropicalis [25]): 500 µM (≈ 133 µg/mL); MIC80 (Nakaseomyces glabratus [26]): > 500 µM; MIC80 (Nakaseomyces glabratus [27]): > 500 µM; MIC80 (Trichosporon asahii [28]): > 500 µM; MIC80 (Trichosporon asahii [29]): > 500 µM; MIC50 (Aspergillus fumigatus [30]): > 500 µM; MIC50 (Aspergillus fumigatus [31]): > 500 µM; MIC50 [32]: > 500 µM; MIC50 [33]: > 500 µM; Activity (Pichia kudriavzevii): inactive; Activity (Lichtheimia corymbifera): inactive; MIC95 (Enterococcus [34]): 500 µM (≈ 133 µg/mL); MIC95 (Enterococcus [35]): 500 µM (≈ 133 µg/mL)
